Key:
[1] = Oral bioavailability in rat constant infusion model; format: ADME, organism-based; settings: in vivo
Procedure, shortened: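 Rat clearance and oral bioavailability derived from a constant infusion model.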

[2] = Clearance in rat at 5 mg/kg; format: ADME, organism-based; design: dose 5 mg/kg; settings: in vivo
[3] = Volume of distribution in rat at 5 mg/kg; format: ADME, organism-based; design: dose 5 mg/kg; settings: in vivo, read-out: Vdss
[4] = test system: Rattus norvegicus; experiment: Reversal of amphetamine-induced gating deficit in Sprague-Dawley at 10 mg/kg, iv; format: functional
Procedure, shortened: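 Anesthetised rats; d-amphetamine 1 mg/kg iv given to disrupt auditory gating recorded in the hippocampal CA3 region (conditioning vs test responses, analogous to human P50). Agonist given iv afterwards; read-out is % gating versus amphetamine-alone. The 10 mg/kg dose was run as a separate experiment. Brain drug levels were measured after the iv doses.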

[5] = molecular target: Type-1 angiotensin II receptor (Homo sapiens) (UniProt P30556); experiment: Inhibition of AT1 receptor at 1 uM
[6] = molecular target: Translocator protein (Homo sapiens) (UniProt P30536); experiment: Inhibition of peripheral BZD receptor at 1 uM
[7] = molecular target: Cholecystokinin receptor type A (Homo sapiens) (UniProt P32238); experiment: Inhibition of CCK1 receptor at 1 uM
[8] = molecular target: D(1A) dopamine receptor (Homo sapiens) (UniProt P21728); experiment: Inhibition of D1 receptor at 1 uM
[9] = molecular target: D(3) dopamine receptor (Homo sapiens) (UniProt P35462); experiment: Inhibition of D3 receptor at 1 uM
[10] = Half life in Sprague-Dawley rat liver microsome; format: ADME; settings: liver microsomes
[11] = molecular target: Sigma non-opioid intracellular receptor 1 (Homo sapiens) (UniProt Q99720); experiment: Inhibition of sigma receptor at 1 uM
[12] = molecular target: Somatostatin receptor (Homo sapiens) (UniProt P35346+P30874+P31391+P30872+P32745); experiment: Inhibition of sst receptor at 1 uM; format: protein assay
[13] = species on record: Homo sapiens; experiment: Inhibition of potassium channel V type at 1 uM
[14] = species on record: Homo sapiens; experiment: Inhibition of chloride channel at 1 uM
[15] = molecular target: Prostaglandin G/H synthase 1 (Homo sapiens) (UniProt P23219); experiment: Inhibition of COX1 at 1 uM
[16] = molecular target: cGMP-dependent 3',5'-cyclic phosphodiesterase (Homo sapiens) (UniProt O00408); experiment: Inhibition of PDE2 at 1 uM
[17] = molecular target: Angiotensin-converting enzyme (Homo sapiens) (UniProt P12821); experiment: Inhibition of ACE at 1 uM
[18] = molecular target: Cathepsin G (Homo sapiens) (UniProt P08311); experiment: Inhibition of cathepsin G at 1 uM
[19] = molecular target: Acetylcholinesterase (Homo sapiens) (UniProt P22303); experiment: Inhibition of acetylcholinesterase at 1 uM
[20] = molecular target: Neuronal acetylcholine receptor subunit alpha-7 (Rattus norvegicus) (UniProt Q05941); experiment: Activity at alpha7 nAChR in Sprague-Dawley rat hippocampal neurons assessed as induction of MLA-inhibited desensitizing inward current at 0.3 uM relative to (-)-nicotine; format: functional, tissue-based; design: scale not given: the % may be the effect or the level left; settings: Hippocampus
Procedure, shortened: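 Rat hippocampal neurons were recorded by whole-cell patch clamp with rapid agonist application. Desensitizing inward currents were measured, and α7 mediation was tested with MLA (10 nM), n = 3.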

[21] = Activity at alpha7-5HT3 chimera expressed in SHEP1 cells by FLIPR assay; format: functional, cell-based; settings: Homo sapiens, SH-EP1
Procedure, shortened: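 Cell-based FLIPR functional assay in SH-EP1 cells expressing the α7-5HT3 chimera. Values are the average of at least five experiments for most compounds.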

[22] = molecular target: Neuronal acetylcholine receptor; alpha3/beta4 (Homo sapiens, UniProt P30926+P32297); experiment: Inhibition of alpha-3-beta-4 nAChR expressed in SHSY5Y cells by FLIPR assay; format: functional, cell-based, SH-SY5Y
Procedure, shortened: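 FLIPR cell-based functional assay in SH-SY5Y cells, which carry α3β4-containing ganglion-type nAChRs; tested for agonist and antagonist activity; IC50 in µM.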

[23] = molecular target: Acetylcholine receptor; alpha1/beta1/delta/gamma (Homo sapiens, UniProt P02708+P07510+P11230+Q07001); experiment: Inhibition of alpha-1-beta-1-gamma-delta nAChR expressed in TE671cells by FLIPR assay; format: functional, cell-based, TE-671
Procedure, shortened: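 Functional FLIPR read-out in TE671 cells expressing native muscle-type α1β1γδ nAChR, cell-based; tested for agonist and antagonist activity; IC50 in µM.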

[24] = molecular target: hERG (Homo sapiens, UniProt Q12809); experiment: Inhibition of hERG expressed in HEK293 cells at 20 uM by patch clamp assay; format: toxicity, cell-based; settings: HEK293 cells that express hERG
Procedure, shortened: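 hERG current (IKr) in HEK cells recorded by patch clamp; compound applied at 2 and 20 µM; % block of current reported at each concentration.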

[25] = molecular target: Cytochrome P450 2D6 (Homo sapiens, UniProt P10635); experiment: Inhibition of CYP2D6; format: ADME
[26] = test system: Rattus norvegicus; experiment: Drug level in Sprague-Dawley rat brain at 10 mg/kg, iv; format: ADME, organism-based; design: dose 10 mg/kg, route intravenous; settings: in vivo, read-out: Drug uptake
Procedure, shortened: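 Anesthetized rats received d-amphetamine (1 mg/kg, iv) and then the agonist iv in the auditory gating model. Brain concentrations were measured after the iv agonist dose.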

[27] = molecular target: Adenosine receptor A1 (Homo sapiens) (UniProt P30542); experiment: Inhibition of adenosine A1 receptor at 1 uM
[28] = molecular target: Adrenergic receptor alpha-1 (Homo sapiens) (UniProt P35348+P25100+P35368); experiment: Inhibition of adrenergic alpha1 receptor at 1 uM; format: protein assay
[29] = molecular target: Glutamate [NMDA] receptor (Homo sapiens) (UniProt Q05586+Q12879+Q13224+O15399+O60391+Q14957+Q8TCU5); experiment: Inhibition of NMDA receptor at 1 uM; format: protein-complex assay
[30] = molecular target: C-X-C chemokine receptor type 2 (Homo sapiens) (UniProt P25025); experiment: Inhibition of CXCR2 at 1 uM
[31] = molecular target: Histamine H2 receptor (Homo sapiens) (UniProt P25021); experiment: Inhibition of histamine H2 receptor at 1 uM
[32] = molecular target: Muscarinic acetylcholine receptor M2 (Homo sapiens) (UniProt P08172); experiment: Inhibition of M2 receptor at 1 uM
[33] = molecular target: Muscarinic acetylcholine receptor M3 (Homo sapiens) (UniProt P20309); experiment: Inhibition of M3 receptor at 1 uM
[34] = molecular target: Muscarinic acetylcholine receptor M4 (Homo sapiens) (UniProt P08173); experiment: Inhibition of M4 receptor at 1 uM
[35] = molecular target: Muscarinic acetylcholine receptor M5 (Homo sapiens) (UniProt P08912); experiment: Inhibition of M5 receptor at 1 uM
[36] = molecular target: Substance-P receptor (Homo sapiens) (UniProt P25103); experiment: Inhibition of NK1 receptor at 1 uM
[37] = molecular target: Substance-K receptor (Homo sapiens) (UniProt P21452); experiment: Inhibition of NK2 receptor at 1 uM
[38] = molecular target: Neuromedin-K receptor (Homo sapiens) (UniProt P29371); experiment: Inhibition of NK3 receptor at 1 uM
[39] = molecular target: Vasoactive intestinal polypeptide receptor 2 (Homo sapiens) (UniProt P41587); experiment: Inhibition of PACAP receptor at 1 uM
[40] = molecular target: Vasoactive intestinal polypeptide receptor 1 (Homo sapiens) (UniProt P32241); experiment: Inhibition of VIP1 receptor at 1 uM
Chain of Vasoactive intestinal polypeptide receptor 1 (Homo sapiens) (P32241 whole entry): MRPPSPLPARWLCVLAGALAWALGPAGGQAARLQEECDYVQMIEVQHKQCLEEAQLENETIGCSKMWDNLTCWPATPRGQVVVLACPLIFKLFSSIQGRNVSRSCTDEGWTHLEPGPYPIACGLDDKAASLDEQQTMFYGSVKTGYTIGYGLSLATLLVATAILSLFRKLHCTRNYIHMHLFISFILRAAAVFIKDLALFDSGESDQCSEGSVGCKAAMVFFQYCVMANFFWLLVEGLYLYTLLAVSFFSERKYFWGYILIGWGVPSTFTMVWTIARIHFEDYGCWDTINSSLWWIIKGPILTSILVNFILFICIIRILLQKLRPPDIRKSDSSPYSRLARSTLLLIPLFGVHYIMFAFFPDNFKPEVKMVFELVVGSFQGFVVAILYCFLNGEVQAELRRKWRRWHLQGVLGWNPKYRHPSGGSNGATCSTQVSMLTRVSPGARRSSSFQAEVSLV

Chain of D(3) dopamine receptor (Homo sapiens) (P35462 whole entry): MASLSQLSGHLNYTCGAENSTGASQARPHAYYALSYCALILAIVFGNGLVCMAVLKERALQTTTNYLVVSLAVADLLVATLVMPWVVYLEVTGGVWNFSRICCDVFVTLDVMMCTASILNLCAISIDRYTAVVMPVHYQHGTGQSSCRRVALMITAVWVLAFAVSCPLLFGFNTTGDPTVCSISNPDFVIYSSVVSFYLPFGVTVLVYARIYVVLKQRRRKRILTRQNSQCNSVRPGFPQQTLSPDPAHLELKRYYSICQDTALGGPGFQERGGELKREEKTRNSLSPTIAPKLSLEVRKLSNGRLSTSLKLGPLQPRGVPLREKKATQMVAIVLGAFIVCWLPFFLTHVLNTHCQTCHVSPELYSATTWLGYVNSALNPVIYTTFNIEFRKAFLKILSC
Chain of Substance-K receptor (Homo sapiens) (P21452 whole entry): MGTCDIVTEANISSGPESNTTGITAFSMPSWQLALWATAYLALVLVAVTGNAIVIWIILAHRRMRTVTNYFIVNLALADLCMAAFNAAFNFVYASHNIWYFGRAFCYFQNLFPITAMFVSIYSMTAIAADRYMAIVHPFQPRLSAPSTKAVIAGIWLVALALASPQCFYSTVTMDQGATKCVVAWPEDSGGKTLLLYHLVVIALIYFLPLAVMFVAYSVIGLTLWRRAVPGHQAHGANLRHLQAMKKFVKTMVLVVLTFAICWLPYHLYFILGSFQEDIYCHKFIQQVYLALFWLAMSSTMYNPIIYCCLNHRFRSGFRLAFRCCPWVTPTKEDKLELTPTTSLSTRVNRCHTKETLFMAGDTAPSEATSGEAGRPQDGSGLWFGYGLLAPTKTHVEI
Chain of Cytochrome P450 2D6 (P10635 whole entry): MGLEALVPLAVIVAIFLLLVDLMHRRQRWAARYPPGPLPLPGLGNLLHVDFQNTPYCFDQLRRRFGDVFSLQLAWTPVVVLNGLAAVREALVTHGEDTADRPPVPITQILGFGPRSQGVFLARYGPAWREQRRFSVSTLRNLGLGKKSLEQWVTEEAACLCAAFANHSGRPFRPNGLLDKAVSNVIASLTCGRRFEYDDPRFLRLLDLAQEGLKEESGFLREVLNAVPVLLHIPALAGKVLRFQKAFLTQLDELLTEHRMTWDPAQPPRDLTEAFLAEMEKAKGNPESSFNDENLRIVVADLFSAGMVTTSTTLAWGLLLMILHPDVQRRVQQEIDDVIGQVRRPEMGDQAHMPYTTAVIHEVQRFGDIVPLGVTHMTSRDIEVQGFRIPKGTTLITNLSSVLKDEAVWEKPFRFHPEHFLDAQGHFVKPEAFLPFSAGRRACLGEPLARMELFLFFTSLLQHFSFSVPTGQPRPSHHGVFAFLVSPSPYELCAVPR
Chain of Translocator protein (Homo sapiens) (P30536 whole entry): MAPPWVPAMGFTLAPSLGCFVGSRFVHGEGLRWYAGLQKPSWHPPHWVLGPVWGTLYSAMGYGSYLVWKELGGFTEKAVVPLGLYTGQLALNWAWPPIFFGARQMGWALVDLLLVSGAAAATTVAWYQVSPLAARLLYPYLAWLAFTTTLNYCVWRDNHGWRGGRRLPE
Chain of Cathepsin G (Homo sapiens) (P08311 whole entry): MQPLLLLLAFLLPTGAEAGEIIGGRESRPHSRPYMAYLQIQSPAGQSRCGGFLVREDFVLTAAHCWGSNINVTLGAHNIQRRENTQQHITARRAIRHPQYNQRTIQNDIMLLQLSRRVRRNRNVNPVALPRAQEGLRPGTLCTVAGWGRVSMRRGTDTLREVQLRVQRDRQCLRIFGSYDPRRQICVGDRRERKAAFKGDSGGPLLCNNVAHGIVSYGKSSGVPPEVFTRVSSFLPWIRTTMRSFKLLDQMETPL
Chain of Acetylcholinesterase (Homo sapiens) (P22303 whole entry): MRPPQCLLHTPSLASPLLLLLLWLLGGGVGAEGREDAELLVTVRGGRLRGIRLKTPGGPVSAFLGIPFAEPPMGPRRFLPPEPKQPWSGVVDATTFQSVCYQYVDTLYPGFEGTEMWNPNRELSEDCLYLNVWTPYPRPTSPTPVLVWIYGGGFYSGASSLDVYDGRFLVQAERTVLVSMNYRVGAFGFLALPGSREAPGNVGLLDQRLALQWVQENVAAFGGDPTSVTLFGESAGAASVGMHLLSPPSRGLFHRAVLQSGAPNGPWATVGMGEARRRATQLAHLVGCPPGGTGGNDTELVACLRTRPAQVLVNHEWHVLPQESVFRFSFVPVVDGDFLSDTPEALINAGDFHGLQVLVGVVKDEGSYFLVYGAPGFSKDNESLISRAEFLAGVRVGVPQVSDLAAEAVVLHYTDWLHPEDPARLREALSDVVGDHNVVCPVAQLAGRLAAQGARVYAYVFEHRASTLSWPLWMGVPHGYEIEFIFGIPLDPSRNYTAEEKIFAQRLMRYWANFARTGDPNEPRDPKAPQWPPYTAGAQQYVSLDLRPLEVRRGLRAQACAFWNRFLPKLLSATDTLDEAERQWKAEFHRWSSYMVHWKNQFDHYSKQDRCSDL
Chain of Neuronal acetylcholine receptor; alpha3/beta4 (P30926 whole entry): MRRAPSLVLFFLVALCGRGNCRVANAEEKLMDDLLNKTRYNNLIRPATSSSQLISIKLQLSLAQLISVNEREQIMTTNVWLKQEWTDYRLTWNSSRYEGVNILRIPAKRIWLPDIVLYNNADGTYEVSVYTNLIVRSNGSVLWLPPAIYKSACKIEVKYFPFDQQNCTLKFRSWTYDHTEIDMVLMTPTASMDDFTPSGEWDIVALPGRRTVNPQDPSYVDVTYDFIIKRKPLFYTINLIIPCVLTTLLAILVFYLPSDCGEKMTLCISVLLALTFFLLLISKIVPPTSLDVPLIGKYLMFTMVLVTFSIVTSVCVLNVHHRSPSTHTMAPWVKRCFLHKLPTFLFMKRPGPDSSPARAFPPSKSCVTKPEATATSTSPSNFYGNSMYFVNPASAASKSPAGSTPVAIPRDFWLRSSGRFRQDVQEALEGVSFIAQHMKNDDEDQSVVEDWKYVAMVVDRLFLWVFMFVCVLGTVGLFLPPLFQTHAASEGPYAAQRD
Chain of Neuronal acetylcholine receptor; alpha3/beta4 (P32297 whole entry): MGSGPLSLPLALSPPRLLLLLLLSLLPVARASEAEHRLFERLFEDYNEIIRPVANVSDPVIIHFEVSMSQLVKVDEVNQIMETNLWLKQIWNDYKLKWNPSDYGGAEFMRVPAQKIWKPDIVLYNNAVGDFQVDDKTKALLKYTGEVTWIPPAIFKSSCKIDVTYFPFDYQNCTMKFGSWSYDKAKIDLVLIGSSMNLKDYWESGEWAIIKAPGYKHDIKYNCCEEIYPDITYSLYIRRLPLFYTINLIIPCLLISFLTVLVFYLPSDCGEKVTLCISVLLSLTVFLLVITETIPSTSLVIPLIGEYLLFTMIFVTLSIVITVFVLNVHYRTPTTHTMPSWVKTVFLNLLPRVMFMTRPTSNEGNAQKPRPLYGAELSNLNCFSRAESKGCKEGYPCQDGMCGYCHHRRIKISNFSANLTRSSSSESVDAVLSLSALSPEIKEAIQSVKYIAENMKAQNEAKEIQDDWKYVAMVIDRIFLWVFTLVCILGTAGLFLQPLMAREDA
Chain of Vasoactive intestinal polypeptide receptor 2 (Homo sapiens) (P41587 whole entry): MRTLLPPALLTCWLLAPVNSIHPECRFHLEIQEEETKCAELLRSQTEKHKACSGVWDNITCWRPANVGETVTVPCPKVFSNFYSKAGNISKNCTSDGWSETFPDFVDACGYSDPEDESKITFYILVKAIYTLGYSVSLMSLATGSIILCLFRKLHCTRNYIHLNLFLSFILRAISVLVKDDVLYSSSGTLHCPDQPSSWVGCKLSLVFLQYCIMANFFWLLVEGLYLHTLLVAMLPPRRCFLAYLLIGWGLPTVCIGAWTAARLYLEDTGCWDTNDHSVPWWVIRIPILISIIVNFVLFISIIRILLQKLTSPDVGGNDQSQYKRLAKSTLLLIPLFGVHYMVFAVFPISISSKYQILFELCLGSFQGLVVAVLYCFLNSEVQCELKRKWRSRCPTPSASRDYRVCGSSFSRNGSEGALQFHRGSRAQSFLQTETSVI
Chain of Muscarinic acetylcholine receptor M5 (Homo sapiens) (P08912 whole entry): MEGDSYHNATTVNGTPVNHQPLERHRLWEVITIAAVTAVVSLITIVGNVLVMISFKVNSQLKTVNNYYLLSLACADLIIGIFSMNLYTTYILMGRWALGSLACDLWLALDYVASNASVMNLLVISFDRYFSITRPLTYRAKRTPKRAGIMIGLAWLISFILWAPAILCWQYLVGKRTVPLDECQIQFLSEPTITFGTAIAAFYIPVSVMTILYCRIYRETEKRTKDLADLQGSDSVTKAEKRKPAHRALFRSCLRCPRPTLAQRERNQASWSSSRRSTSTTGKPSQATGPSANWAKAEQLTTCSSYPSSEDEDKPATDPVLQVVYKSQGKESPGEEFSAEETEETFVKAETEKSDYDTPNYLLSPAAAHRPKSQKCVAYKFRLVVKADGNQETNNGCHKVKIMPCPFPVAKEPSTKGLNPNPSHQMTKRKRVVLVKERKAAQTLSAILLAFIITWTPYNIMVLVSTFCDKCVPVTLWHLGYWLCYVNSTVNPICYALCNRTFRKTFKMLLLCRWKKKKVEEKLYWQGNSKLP

## O=C(N[C@H]1CN2CCC1CC2)c1cc2ccoc2cn1 [PHA-543613]
[1]
  bioavailability: 63%
[2]
  clearance: 33.3 mL/min/kg
[3]
  Vd: 1.8 L/kg
[4]
  Activity: 51%
[5]
  inhibition: 16%
[6]
  inhibition: < 10%
[7]
  inhibition: < 10%
[8]
  inhibition: < 10%
[9]
  inhibition: 10%
[10]
  half-life: 40 min
[11]
  inhibition: < 10%
[12]
  inhibition: < 10%
[13]
  inhibition: < 10%
[14]
  inhibition: < 10%
[15]
  inhibition: < 10%
[16]
  inhibition: 25%
[17]
  inhibition: < 10%
[18]
  inhibition: 15%
[19]
  inhibition: < 10%
[20]
  Activity: 34%
[21]
  EC50: 0.065 µM
[22]
  IC50: > 100 µM
[23]
  IC50: > 100 µM
[24]
  inhibition at 20 µM: 29%
[25]
  IC50: > 10 µM
[26]
  concentration: 14.9 µM
[27]
  inhibition: < 10%
[28]
  inhibition: < 10%
[29]
  inhibition: 11%
[30]
  inhibition: < 10%
[31]
  inhibition: < 10%
[32]
  inhibition: 23%
[33]
  inhibition: 33%
[34]
  inhibition: < 10%
[35]
  inhibition: < 10%
[36]
  inhibition: 26%
[37]
  inhibition: < 10%
[38]
  inhibition: < 10%
[39]
  inhibition: < 10%
[40]
  inhibition: < 10%
